Experimental data: ChEMBL document CHEMBL3877338, “Antiparasitic Lead Discovery: Toward Optimization of a Chemotype with Activity Against Multiple Protozoan Parasites” (ACS Med Chem Lett, 2017)
≈ marks a conversion by molar mass, not a printed value.

Experiments:
Leishmania major = assay: Antileishmanial activity against luciferase-expressing Leishmania major amastigotes infected in mouse RAW264.7 cells after 96 hrs by luminescence assay; assay type: functional, cell-based; conditions: RAW264.7, 96 h
How it was run: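 RAW 264.7 macrophages, 10,000/well, 24 h at 37 °C, then infected overnight with luciferase-expressing L. major promastigotes (100,000/well) and washed three times. Twelve two-fold dilutions in duplicate, final […]–10,000 ng/mL. 96 h at 37 °C, 5% CO2, then luciferin 30 min in the dark and luminescence read. IC50 by sigmoidal variable-slope nonlinear regression.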

[1] = system: Trypanosoma brucei brucei; assay: Antitrypanosomal activity against Trypanosoma brucei brucei 427 bloodstream forms after 48 hrs by presto blue dye based fluorescence assay; assay type: functional; conditions: Trypanosoma brucei, 427, 48 h
[2] = Cytotoxicity against human HepG2 cells assessed as reduction in cell viability after 48 hrs by MTT assay; assay type: toxicity, cell-based; conditions: read-out: TC50
How it was run: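 HepG2 cells in supplemented MEM, 9570/well, plated overnight at 37 °C. Twelve 1.6-fold dilutions in duplicate, 57–10,000 ng/mL, for 48 h; mefloquine plate control. MTT added for 1 h at room temperature in the dark, formazan dissolved in acidified isopropanol, absorbance read. IC50 by sigmoidal variable-slope nonlinear regression.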

[3] = Cytotoxicity against […] cells assessed as reduction in cell viability after 96 hrs by presto blue assay; assay type: toxicity; conditions: read-out: TC50
How it was run: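 NIH 3T3 cells in phenol red-free DMEM with 2% FBS, 5×10^4/well, left 2 h to attach, then exposed to compound 96 h at 37 °C, 5% CO2. PrestoBlue added for 4 h, fluorescence read at ex 530/em 590 nm.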

Trypanosoma cruzi = assay: Antitrypanosomal activity against Trypanosoma cruzi Tulahuen amastigotes infected in […] cells after 96 hrs by chlorophenol red-beta-D-galactopyranoside based assay; conditions: NIH3T3, 96 h
[4] = Protein binding in human plasma; assay type: ADME, cell-free
[5] = Thermodynamic aqueous solubility of the compound; assay type: physicochemical; conditions: buffer; read-out: Therm_solubility
[6] = Fraction unbound in human plasma; assay type: ADME, cell-free
[7] = Intrinsic clearance in human liver microsomes; assay type: ADME
[8] = Intrinsic clearance in rat hepatocytes assessed per million cells; assay type: ADME, cell-based, Hepatocyte
[9] = Lipophilicity, log D of the compound at pH 7.4; assay type: physicochemical; conditions: buffer
[10] = Ratio of drug level in BALB/c mouse brain to plasma at 10 mg/kg, ip administered as single dose at 0.25 hrs post dose by LC-MS/MS analysis; assay type: ADME, organism-based
How it was run: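 Female BALB/c mice, 8–12 weeks, single 10 mg/kg i.p. dose (10 mL/kg) in NMP/solutol HS/saline solution. Three mice per time point. Plasma (K2EDTA) and brain collected; brain washed in PBS and homogenized in PBS pH 7.4 to three times its weight. Protein precipitation with acetonitrile, then LC-MS/MS (LLOQ 1.04 ng/mL plasma, 2.08 ng/mL brain). Non-compartmental analysis.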

## O=S(=O)(c1ccc(-c2ccc3nccc(Nc4ccnnc4)c3c2)cc1)N1CCOCC1
Leishmania major
  EC50: > 20 µM
[1]
  EC50: > 20 µM
[2]
  CC50 at 48 h: > 20 µM
[3]
  CC50 at 96 h: > 20 µM
Trypanosoma cruzi
  EC50: > 20 µM

## Cc1nnc(Nc2ccnc3ccc(-c4ccc(S(=O)(=O)N5CCOCC5)cc4)cc23)nc1C
Leishmania major
  EC50: > 20 µM
[1]
  EC50: 3.1 µM
[2]
  CC50 at 48 h: > 20 µM
[3]
  CC50 at 96 h: > 20 µM
Trypanosoma cruzi
  EC50: > 20 µM

## Cc1cc(Nc2ccnc3ccc(-c4ccc(S(=O)(=O)N5CCOCC5)cc4)cc23)sn1
Leishmania major
  EC50: 4.5 µM
[1]
  EC50: 0.072 µM
[2]
  CC50 at 48 h: > 20 µM
[3]
  CC50 at 96 h: > 20 µM
Trypanosoma cruzi
  EC50: 3.9 µM

## CCn1nccc1Nc1ccnc2ccc(-c3ccc(S(=O)(=O)N4CCOCC4)cc3)cc12
Leishmania major
  EC50: > 20 µM
[1]
  EC50: 2.5 µM
[2]
  CC50 at 48 h: > 20 µM
[3]
  CC50 at 96 h: > 20 µM
Trypanosoma cruzi
  EC50: > 20 µM

## CS(=O)(=O)CCNCc1ccc(-c2ccc3ncnc(Nc4ccc(OCc5cccc(F)c5)c(Cl)c4)c3c2)o1 [LAPATINIB]
[2]
  CC50 at 48 h: > 20 µM

## O=S(=O)(c1ccc(-c2ccc3nccc(Nc4ccccn4)c3c2)cc1)N1CCOCC1
Leishmania major
  EC50: > 20 µM
[1]
  EC50: 4.5 µM
[2]
  CC50 at 48 h: > 20 µM
[3]
  CC50 at 96 h: > 20 µM
Trypanosoma cruzi
  EC50: 16 µM

## O=S(=O)(c1ccc(-c2ccc3ncccc3c2)cc1)N1CCOCC1
Leishmania major
  EC50: > 20 µM
[1]
  EC50: > 20 µM
[2]
  CC50 at 48 h: > 20 µM
[3]
  CC50 at 96 h: > 20 µM
Trypanosoma cruzi
  EC50: > 20 µM

## Cc1cnnc(Nc2ccnc3ccc(-c4ccc(S(=O)(=O)N5CCOCC5)cc4)cc23)c1
Leishmania major
  EC50: > 20 µM
[1]
  EC50: 2 µM
[2]
  CC50 at 48 h: > 20 µM
[3]
  CC50 at 96 h: > 20 µM
Trypanosoma cruzi
  EC50: > 20 µM

## N#Cc1cnc(Nc2ccnc3ccc(-c4ccc(S(=O)(=O)N5CCOCC5)cc4)cc23)cn1
Leishmania major
  EC50: > 20 µM
[1]
  EC50: 7.9 µM
[2]
  CC50 at 48 h: > 20 µM
[3]
  CC50 at 96 h: > 20 µM
Trypanosoma cruzi
  EC50: > 20 µM

## Cc1cc(Nc2ccnc3ccc(-c4ccc(S(=O)(=O)N5CCOCC5)cc4)cc23)on1
Leishmania major
  EC50: > 20 µM
[1]
  EC50: 1.1 µM
[2]
  CC50 at 48 h: > 20 µM
[3]
  CC50 at 96 h: > 20 µM
Trypanosoma cruzi
  EC50: 7.6 µM

## O=S(=O)(c1ccc(-c2ccc3ncnc(Nc4ccc(OCc5cccc(F)c5)cc4)c3c2)cc1)N1CCOCC1
[2]
  CC50 at 48 h: > 20 µM

## Cc1noc(C)c1Nc1ccnc2ccc(-c3ccc(S(=O)(=O)N4CCOCC4)cc3)cc12
Leishmania major
  EC50: > 20 µM
[1]
  EC50: 6.6 µM
[2]
  CC50 at 48 h: > 20 µM
[3]
  CC50 at 96 h: > 20 µM
Trypanosoma cruzi
  EC50: > 20 µM

## O=S(=O)(c1ccc(-c2ccc3nccc(Nc4ccccc4)c3c2)cc1)N1CCOCC1
Leishmania major
  EC50: 7.1 µM
[1]
  EC50: 0.98 µM
[2]
  CC50 at 48 h: > 20 µM
[3]
  CC50 at 96 h: > 20 µM
Trypanosoma cruzi
  EC50: 6.2 µM

## O=S(=O)(c1ccc(-c2ccc3nccc(Nc4ncc(Cl)cn4)c3c2)cc1)N1CCOCC1
Leishmania major
  EC50: 0.37 µM
[1]
  EC50: 3.8 µM
[2]
  CC50 at 48 h: > 20 µM
[3]
  CC50 at 96 h: > 20 µM
[4]
  PPB: 99.6%
[5]
  solubility thermodynamic: 1 µM (≈ 0.482 µg/mL)
Trypanosoma cruzi
  EC50: > 20 µM

## O=S(=O)(c1ccc(-c2ccc3nccc(Nc4ccncc4)c3c2)cc1)N1CCOCC1
Leishmania major
  EC50: > 20 µM
[1]
  EC50: 0.11 µM
[2]
  CC50 at 48 h: > 20 µM
[3]
  CC50 at 96 h: > 20 µM
Trypanosoma cruzi
  EC50: > 20 µM

## O=[N+]([O-])c1ccc(Nc2ccnc3ccc(-c4ccc(S(=O)(=O)N5CCOCC5)cc4)cc23)cn1
Leishmania major
  EC50: 5.8 µM
[1]
  EC50: 3.2 µM
[2]
  CC50 at 48 h: > 20 µM
[3]
  CC50 at 96 h: > 20 µM
Trypanosoma cruzi
  EC50: > 20 µM

## O=S(=O)(c1ccc(-c2ccc3nccc(Nc4cnccn4)c3c2)cc1)N1CCOCC1
Leishmania major
  EC50: > 20 µM
[1]
  EC50: > 20 µM
[2]
  CC50 at 48 h: > 20 µM
[3]
  CC50 at 96 h: > 20 µM
Trypanosoma cruzi
  EC50: > 20 µM

## O=S(=O)(c1ccc(-c2ccc3nccc(Nc4ccc(OCc5cccc(F)c5)cc4)c3c2)cc1)N1CCOCC1
Leishmania major
  EC50: 1.2 µM
[1]
  EC50: 0.37 µM
[2]
  CC50 at 48 h: > 5 µM
[5]
  solubility thermodynamic: 2 µM (≈ 1.14 µg/mL)
[6]
  Fu: < 0.1%
[7]
  CLH: 98 µL/min/mg
[8]
  CLH: 19 µL/min
Trypanosoma cruzi
  EC50: 2.8 µM

## Cc1cnc(Nc2ccnc3ccc(-c4ccc(S(=O)(=O)N5CCOCC5)cc4)cc23)s1
Leishmania major
  EC50: 1.2 µM
[1]
  EC50: 1.6 µM
[2]
  CC50 at 48 h: > 20 µM
[3]
  CC50 at 96 h: > 20 µM
Trypanosoma cruzi
  EC50: 6.1 µM

## O=S(=O)(c1ccc(-c2ccc3nccc(Nc4nnc(C5CC5)s4)c3c2)cc1)N1CCOCC1
Leishmania major
  EC50: 2 µM
[1]
  EC50: 4.7 µM
[2]
  CC50 at 48 h: > 20 µM
[3]
  CC50 at 96 h: > 20 µM
Trypanosoma cruzi
  EC50: > 20 µM

## COc1ncc(Nc2ccnc3ccc(-c4ccc(S(=O)(=O)N5CCOCC5)cc4)cc23)cn1
Leishmania major
  EC50: > 20 µM
[1]
  EC50: 5.6 µM
[2]
  CC50 at 48 h: > 20 µM
[3]
  CC50 at 96 h: > 20 µM
Trypanosoma cruzi
  EC50: > 20 µM

## COc1ccc(Nc2ccnc3ccc(-c4ccc(S(=O)(=O)N5CCOCC5)cc4)cc23)cc1C
Leishmania major
  EC50: 5.7 µM
[1]
  EC50: 0.31 µM
[2]
  CC50 at 48 h: 9 µM
[3]
  CC50 at 96 h: 15 µM
Trypanosoma cruzi
  EC50: 3.6 µM

## O=S(=O)(c1ccc(-c2ccc3nccc(Nc4cncs4)c3c2)cc1)N1CCOCC1
Leishmania major
  EC50: 5.4 µM
[1]
  EC50: 1.2 µM
[2]
  CC50 at 48 h: > 20 µM
[3]
  CC50 at 96 h: > 20 µM
Trypanosoma cruzi
  EC50: > 20 µM

## CCOCCOc1ccnc2ccc(-c3ccc(S(=O)(=O)N4CCOCC4)cc3)cc12
Leishmania major
  EC50: > 20 µM
[1]
  EC50: 0.71 µM
[2]
  CC50 at 48 h: > 20 µM
Trypanosoma cruzi
  EC50: > 20 µM

## O=S(=O)(c1ccc(-c2ccc3nccc(Nc4ccc5[nH]nnc5c4)c3c2)cc1)N1CCOCC1
Leishmania major
  EC50: > 20 µM
[1]
  EC50: 16 µM
[2]
  CC50 at 48 h: > 20 µM
[3]
  CC50 at 96 h: > 20 µM
Trypanosoma cruzi
  EC50: > 20 µM

## COc1ccc(Nc2ccnc3ccc(-c4ccc(S(=O)(=O)N5CCOCC5)cc4)cc23)cc1Cl
Leishmania major
  EC50: 5.3 µM
[1]
  EC50: 1.7 µM
[2]
  CC50 at 48 h: > 20 µM
[3]
  CC50 at 96 h: > 20 µM
Trypanosoma cruzi
  EC50: 7.2 µM

## CCc1nnc(Nc2ccnc3ccc(-c4ccc(S(=O)(=O)N5CCOCC5)cc4)cc23)s1
Leishmania major
  EC50: 3.1 µM
[1]
  EC50: 4.2 µM
[2]
  CC50 at 48 h: > 20 µM
[3]
  CC50 at 96 h: > 20 µM
Trypanosoma cruzi
  EC50: > 20 µM

## O=S(=O)(c1ccc(-c2ccc3nccc(Nc4ccncn4)c3c2)cc1)N1CCOCC1
Leishmania major
  EC50: > 20 µM
[1]
  EC50: 0.024 µM
[2]
  CC50 at 48 h: > 20 µM
[3]
  CC50 at 96 h: > 20 µM
[4]
  PPB: 95.6%
[9]
  logD: 3.3
[5]
  solubility thermodynamic: 1.4 µM (≈ 0.627 µg/mL)
[7]
  CLH: 207.5 µL/min/mg
[8]
  CLH: 31.5 µL/min
[10]
  BPR: 0.01
Trypanosoma cruzi
  EC50: > 20 µM

## Fc1cccc(COc2ccc(Nc3ncnc4ccc(-c5cccc(N6CCOCC6)c5)cc34)cc2Cl)c1
[2]
  CC50 at 48 h: > 20 µM

## O=S(=O)(c1ccc(-c2ccc3nccc(Nc4cccnc4)c3c2)cc1)N1CCOCC1
Leishmania major
  EC50: > 20 µM
[1]
  EC50: 3.8 µM
[2]
  CC50 at 48 h: > 20 µM
[3]
  CC50 at 96 h: > 20 µM
Trypanosoma cruzi
  EC50: > 20 µM
